Activity data for four compounds are collected here from ChEMBL document CHEMBL1145471, “Small molecule regulators of autophagy identified by an image-based high-throughput screen” (Proc Natl Acad Sci U S A, 2007).

Holding throughout (format): functional
For experiment [1], the system named is H4. Kind of experiment: Increase in light chain 3-GFP+ autophagosome vesicle number per cell in human H4 cells at 9.0 uM after 24 hrs by high throughput fluorescence microscopy relative to control. The procedure, abridged: (§1)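 H4 cells stably expressing LC3-GFP, grown in DMEM with 10% FBS, penicillin/streptomycin and 2 mM L-glutamine at 37°C, 5% CO2. Cells were seeded in 96-well plates and exposed to library compounds at 3–12 μM for 24 h, then fixed in 4% paraformaldehyde and stained with 3 μg/ml DAPI. LC3-GFP spot number, size and intensity were measured by high-throughput fluorescence microscopy and expressed relative to DMSO. Triplicates, mean ± SD.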

Experiment [2] concerns H4. Kind of experiment: Increase in light chain 3-GFP+ autophagosome vesicle area per cell in human H4 cells at 9.0 uM after 24 hrs by high throughput fluorescence microscopy relative to control. The method, boiled down: (§2)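 H4 cells stably expressing LC3-GFP, seeded in 96-well plates and exposed to compound for 24 h; screening concentrations were 3–12 μM, with rapamycin 0.22 μM and bafilomycin A1 0.40 μM. Cells fixed in 4% paraformaldehyde and stained with 3 μg/ml DAPI. Number, size and intensity of LC3-GFP spots measured by high-throughput fluorescence microscopy and expressed as percent of DMSO-treated wells. Rapamycin was the positive control. Triplicate wells, mean ± SD; experiments repeated three times.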

Experiment [3] has as its system H4. Kind of experiment: Increase in light chain 3-GFP+ autophagosome vesicle intensity per cell in human H4 cells at 9.0 uM after 24 hrs by high throughput fluorescence microscopy relative to control. The procedure, abridged:
(§3)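 H4 cells stably expressing LC3-GFP were grown in DMEM with 10% FBS and 2 mM L-glutamine at 37°C, 5% CO2. They were exposed to each compound for 24 h, with DMSO as negative and rapamycin as positive control. Cells were then fixed in 4% paraformaldehyde and stained with 3 μg/ml DAPI. High-throughput fluorescence imaging scored LC3-GFP spot number, size and intensity, expressed relative to DMSO. Mean ± SD of triplicates; experiments repeated three times.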

In experiment [4] the test system is H4. Kind of experiment: Decrease in FYVE-RFP+ vesicle intensity per cell in human H4 cells after 2 hrs relative to control. Details: concentration or dose not given beside the values. The method, boiled down: (§4)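 H4 cells stably expressing FYVE-RFP (H4-FYVE), grown in DMEM with 10% FBS, penicillin/streptomycin and 2 mM L-glutamine at 37°C, 5% CO2, seeded in 96-well plates and exposed to compound. Fixed in 4% paraformaldehyde, nuclei stained with 3 μg/ml DAPI, FYVE-RFP+ vesicles quantified by high-throughput fluorescence microscopy against DMSO control. Triplicate wells, mean ± SD.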

Experiment [5] has as its system H4. Kind of experiment: Decrease in FYVE-RFP+ vesicle intensity per cell in human H4 cells after 4 hrs relative to control. Details: concentration or dose not given beside the values. The method, boiled down:
as §4

The test system of experiment [6] is H4. Kind of experiment: Decrease in FYVE-RFP+ vesicle intensity per cell in human H4 cells after 8 hrs relative to control. Details: concentration or dose not given beside the values. The procedure, abridged: as §4
In experiment [7] the test system is H4. Kind of experiment: Increase in long-lived protein degradation in human H4 cells after 1 hr relative to control. Details: concentration or dose not given beside the values.
Experiment [8] relates to H4. Kind of experiment: Increase in long-lived protein degradation in human H4 cells after 2 hrs relative to control. Further details: concentration or dose not given beside the values.
The subject of experiment [9] is H4. Kind of experiment: Increase in long-lived protein degradation in human H4 cells after 4 hrs relative to control. Details: concentration or dose not given beside the values.
Experiment [10] has as its system H4. Kind of experiment: Increase in long-lived protein degradation in human H4 cells after 24 hrs relative to control. Further details: concentration or dose not given beside the values.
The test system of experiment [11] is H4. Kind of experiment: Induction of light chain 3-GFP level in human H4 cells at 9.0 uM after 24 hrs by high throughput fluorescence microscopy relative to control. The procedure, abridged:
as §1

Experiment [12] relates to H4. Kind of experiment: Increase in light chain 3-GFP+ autophagosome vesicle number per cell in human H4 cells at 0.4 uM after 24 hrs by high throughput fluorescence microscopy relative to control. The method, boiled down:
(§5)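 H4 cells stably expressing LC3-GFP, seeded in 96-well plates and exposed to compound for 24 h; fixed in 4% paraformaldehyde, nuclei stained with 3 μg/ml DAPI. Automated fluorescence microscopy scored number, size and intensity of LC3-GFP spots; values expressed relative to DMSO-treated wells, rapamycin positive control. Triplicate wells, mean ± SD; experiments repeated three times.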

Experiment [13] concerns H4. Kind of experiment: Increase in light chain 3-GFP+ autophagosome vesicle area per cell in human H4 cells at 0.4 uM after 24 hrs by high throughput fluorescence microscopy relative to control. The procedure, abridged: as §5
In experiment [14] the test system is H4. Kind of experiment: Increase in light chain 3-GFP+ autophagosome vesicle intensity per cell in human H4 cells at 0.4 uM after 24 hrs by high throughput fluorescence microscopy relative to control. The procedure, abridged:
as §5

Experiment [15] deals with H4. Kind of experiment: Induction of light chain 3-GFP level in human H4 cells at 0.4 uM after 24 hrs by high throughput fluorescence microscopy relative to control. The procedure, abridged: (§6)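 H4 cells stably expressing LC3-GFP, kept in DMEM/10% FBS at 37°C, 5% CO2, were seeded in 96-well plates and exposed to compound for 24 h. Cells were then fixed in 4% paraformaldehyde and stained with 3 μg/ml DAPI. Automated fluorescence microscopy scored the number, size and intensity of LC3-GFP spots. Values are percent of DMSO wells, in triplicate, mean ± SD. Rapamycin served as positive control.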

The subject of experiment [16] is H4. Kind of experiment: Increase in light chain 3-GFP+ autophagosome vesicle number per cell in human H4 cells at 8.8 uM after 24 hrs by high throughput fluorescence microscopy relative to control. The procedure, abridged:
as §1

For experiment [17], the system named is H4. Kind of experiment: Increase in light chain 3-GFP+ autophagosome vesicle area per cell in human H4 cells at 8.8 uM after 24 hrs by high throughput fluorescence microscopy relative to control. The procedure, abridged:
as §2

The subject of experiment [18] is H4. Kind of experiment: Increase in light chain 3-GFP+ autophagosome vesicle intensity per cell in human H4 cells at 8.8 uM after 24 hrs by high throughput fluorescence microscopy relative to control. The procedure, abridged: as §3
Experiment [19] relates to H4. Kind of experiment: Effect on FYVE-RFP+ vesicle intensity per cell in human H4 cells after 2 hrs relative to control. Further details: concentration or dose not given beside the values. The method, boiled down: as §4
In experiment [20] the test system is H4. Kind of experiment: Effect on FYVE-RFP+ vesicle intensity per cell in human H4 cells after 4 hrs relative to control. Details: concentration or dose not given beside the values. The method, boiled down:
as §4

For experiment [21], the system named is H4. Kind of experiment: Effect on FYVE-RFP+ vesicle intensity per cell in human H4 cells after 8 hrs relative to control. Further details: concentration or dose not given beside the values. The procedure, abridged:
as §4

Experiment [22] relates to H4. Kind of experiment: Induction of light chain 3-GFP level in human H4 cells at 8.8 uM after 24 hrs by high throughput fluorescence microscopy relative to control. The method, boiled down: as §1
Experiment [23] has as its system H4. Kind of experiment: Increase in light chain 3-GFP+ autophagosome vesicle number per cell in human H4 cells at 13.2 uM after 24 hrs by high throughput fluorescence microscopy relative to control. The method, boiled down:
as §5

In experiment [24] the test system is H4. Kind of experiment: Increase in light chain 3-GFP+ autophagosome vesicle area per cell in human H4 cells at 13.2 uM after 24 hrs by high throughput fluorescence microscopy relative to control. The method, boiled down: as §5
The subject of experiment [25] is H4. Kind of experiment: Increase in light chain 3-GFP+ autophagosome vesicle intensity per cell in human H4 cells at 13.2 uM after 24 hrs by high throughput fluorescence microscopy relative to control. The procedure, abridged: as §5
The subject of experiment [26] is H4. Kind of experiment: Induction of light chain 3-GFP level in human H4 cells at 13.2 uM after 24 hrs by high throughput fluorescence microscopy relative to control. The procedure, abridged: as §6

As to `O=C(Nc1ccccc1)c1cc([N+](=O)[O-])ccc1Cl`, the Activity in [1] amounted to 128.11%; in experiment [2] it was 137.98%; in experiment [3], 166.91%; in experiment [4], 40.32%; in experiment [5], 44.5%; in experiment [6], 29.9%. For the same compound, the Activity in experiment [7] was 106.33%; in experiment [8], 87.58%; in [9], 93.22%; in experiment [10] it was 89.29%; in experiment [11] it was 105.38%.

For the compound `CO/C1=C\C(C)=C\[C@@H](C)[C@@H](O)[C@@H](C)C/C(C)=C/C=C/[C@H](OC)[C@@H]([C@@H](C)[C@@H](O)[C@H](C)[C@@]2(O)C[C@@H](O)[C@H](C)[C@@H](C(C)C)O2)OC1=O` [BAFILOMYCIN A1], the Activity worked out at 691.15% in [12], 1608.62% in experiment [13], 4027.54% in experiment [14] and 71.96% in [15].

Take `O=C(/C=C/c1ccc(O)c(O)c1)OCCc1ccccc1` [CAFFEIC ACID PHENETHYL ESTER]: the Activity in [16] is 147.15%; in experiment [17] it was 160.43%; in experiment [18], 150.18%; in [19] it was 86.89%; in experiment [20], 71.17%; in experiment [21], 69.14%. The Activity was 122.08% in [7]; 128.4% in experiment [8]; 120.18% in experiment [9]; 106.53% in experiment [10]; 146.2% in experiment [22].

On to `O[C@H]1[C@H](O)[C@@H](O)CN2CC[C@H](O)[C@H]12` [CASTANOSPERMINE], for which the Activity in experiment [23] was 156.81%; in experiment [24], 174.29%; in experiment [25], 171.2%; in [4], 37.35%; in [5] it was 40.02%; in experiment [6], 36.45%. For the same compound, the Activity in [7] worked out at 83.53%; in experiment [8] it was 84.26%; in [9] it was 88.75%; in experiment [10], 85.6%; in [26] it was 157.35%.
